The values below come from ChEMBL document CHEMBL1811800, “The discovery of long-acting saligenin β₂ adrenergic receptor agonists incorporating hydantoin or uracil rings” (Bioorg Med Chem, 2011).

In data set [1] the target is Beta-2 adrenergic receptor (Cavia porcellus, UniProt Q8K4Z4). Briefly: Agonist activity at adrenergic beta2 receptor in guinea pig trachea assessed as inhibition of electrically-stimulated contraction. The class given is functional.
Data set [2] has as its target Beta-1 adrenergic receptor (Homo sapiens, UniProt P08588). The data set can be described thus: Agonist activity at human adrenergic beta1 receptor expressed in CHO cells assessed as cAMP accumulation. The class given is functional, cell-based. (Cyclic AMP is a second messenger, typically raised through Gs and lowered through Gi signalling.)
Data set [3] has as its system Liver microsomes. Briefly: Metabolic stability in human liver microsomes with 125 pmol/mL P450 assessed as compound turnover ratio at 5 uM after 30 mins by LC-MS method relative to verapamil. The class given is ADME, Microsome. The conditions noted are these: 0.5 h. A general note: Liver microsomes are a subcellular fraction often used to study metabolism.
Data set [4] has as its target Beta-2 adrenergic receptor (Homo sapiens, UniProt P07550). Briefly: Agonist activity at human adrenergic beta2 receptor expressed in CHO cells assessed as cAMP accumulation. It is filed as functional, cell-based.
Data set [5] concerns the target Beta-3 adrenergic receptor (Homo sapiens, UniProt P13945). The data set can be described thus: Agonist activity at human adrenergic beta3 receptor expressed in CHO cells assessed as cAMP accumulation. The class given is functional, cell-based.
The nature of data set [6]: Oral bioavailability in Beagle dog at 0.25 mg/kg by LC-MS/MS. It is filed as ADME, organism-based, Canis lupus familiaris. As to conditions: in vivo. The method in brief: (§1)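 Female beagle dogs (n = 2), fasted 18 h, crossover design. Oral 0.25 mg base/kg by gavage in DMSO-PEG 200-distilled water (5:30:65); iv 0.052 mg base/kg via cephalic vein in DMSO-PEG 200-saline (10:45:45). Jugular blood sampled 0.03 (iv only) to 8 h. Plasma assayed by LC–MS/MS; noncompartmental parameters.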

Data set [7] in a line: Half life in Beagle dog at 0.052 mg/kg, iv by LC-MS/MS. The conditions noted are these: in vivo. Set-up: dose 0.052 mg/kg, route intravenous. The class given is ADME, organism-based, Canis lupus familiaris. The method in brief: as §1
A short description of data set [8]: Plasma clearance in Beagle dog at 0.052 mg/kg, iv by LC-MS/MS. The class given is ADME, organism-based, Canis lupus familiaris. Set-up: dose 0.052 mg/kg, route intravenous. Put shortly:
as §1

A short description of data set [9]: Volume of distribution at steady state in Beagle dog at 0.052 mg/kg, iv by LC-MS/MS. It is filed as ADME, organism-based, Canis lupus familiaris. Also on record: dose 0.052 mg/kg, route intravenous. The conditions noted are these: in vivo, read-out: Vdss. Put shortly: as §1
Data set [10] in a line: Stability of the compound in solid state at 4 degC after 18 days. It is filed as physicochemical. As to conditions: 432 h.
Data set [11] deals with Liver microsomes. Briefly: Metabolic stability of the compound in human liver microsomes assessed as formation of N-({[3-(4-{[6-({(2R)-2-Hydroxy-2-[4-hydroxy-3-(hydroxy methyl)phenyl]ethyl}amino) hexyl]oxy}butyl)phenyl]amino} carbonyl)glycine acetate. It is filed as ADME, Microsome. The method in brief: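 Incubated at 25 µM with human liver microsomes (and hepatocytes). Samples mixed with equal volume acetonitrile, centrifuged; supernatant analysed by reverse-phase gradient LC with electrospray MS detection for metabolites.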

A short description of data set [12]: Oral bioavailability in Han Wistar rat at 2.0 mg/kg by LC-MS/MS. The conditions noted are these: in vivo. The class given is ADME, organism-based. The method in brief:
(§2)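 Male Han Wistar rats, fasted 18 h. Oral dose 2.0 mg base/kg by gavage in DMSO-PEG 200-distilled water (5:30:65); iv dose 0.25 mg base/kg via tail vein in DMSO-PEG 200-saline (10:45:45). Blood sampled 0.03 (iv only) to 8 h post dose, n = 2 animals/time-point. Plasma assayed by LC–MS/MS; parameters from noncompartmental analysis.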

Data set [13] in a line: Volume of distribution at steady state in Han Wistar rat at 0.25 mg/kg, iv by LC-MS/MS. As to conditions: in vivo, read-out: Vdss. Also on record: dose 0.25 mg/kg, route intravenous. It is filed as ADME, organism-based. The method in brief: as §2
A short description of data set [14]: Half life in Han Wistar rat at 0.25 mg/kg, iv by LC-MS/MS. Also on record: dose 0.25 mg/kg, route intravenous. The class given is ADME, organism-based. As to conditions: in vivo. The method in brief: as §2
A short description of data set [15]: Plasma clearance in Han Wistar rat at 0.25 mg/kg, iv by LC-MS/MS. It is filed as ADME, organism-based. Set-up: dose 0.25 mg/kg, route intravenous. Put shortly: as §2
Data set [16] relates to Cavia porcellus. Briefly: Bronchodilatory activity against histamine-induced bronchospasm in guinea pig assessed as time taken for 50% recovery of bronchospasm at 10-fold EC90 administered via nebulizer. It is filed as functional. The method in brief: (§3)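 Guinea pigs; agonist given as nebulised solution in dimethyl acetamide-saline vehicle at EC90 dose or 10-fold EC90 dose. Duration expressed as time to 50% recovery.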

Data set [17] deals with Cavia porcellus. The data set can be described thus: Bronchodilatory activity against histamine-induced bronchospasm in guinea pig administered via nebulizer. It is filed as functional. Put shortly: as §3
The subject of data set [18] is Cavia porcellus. Briefly: Bronchodilatory activity against histamine-induced bronchospasm in guinea pig assessed as time taken for 50% recovery of bronchospasm at EC90 administered via nebulizer. The class given is functional. Put shortly: as §3
Data set [19] in a line: Cmax in Beagle dog at 0.25 mg/kg, po by LC-MS/MS. It is filed as ADME, organism-based, Canis lupus familiaris. Also on record: dose 0.25 mg/kg, route oral. The conditions noted are these: in vivo. The method in brief:
as §1

Data set [20] can be described thus: Stability of the compound in methanol assessed as formation of methyl ester of N-({[3-(4-{[6-({(2R)-2-Hydroxy-2-[4-hydroxy-3-(hydroxy methyl)phenyl]ethyl}amino) hexyl]oxy}butyl)phenyl]amino} carbonyl)glycine acetate.

Sequence of Beta-2 adrenergic receptor (Cavia porcellus, UniProt Q8K4Z4) (Q8K4Z4 whole entry): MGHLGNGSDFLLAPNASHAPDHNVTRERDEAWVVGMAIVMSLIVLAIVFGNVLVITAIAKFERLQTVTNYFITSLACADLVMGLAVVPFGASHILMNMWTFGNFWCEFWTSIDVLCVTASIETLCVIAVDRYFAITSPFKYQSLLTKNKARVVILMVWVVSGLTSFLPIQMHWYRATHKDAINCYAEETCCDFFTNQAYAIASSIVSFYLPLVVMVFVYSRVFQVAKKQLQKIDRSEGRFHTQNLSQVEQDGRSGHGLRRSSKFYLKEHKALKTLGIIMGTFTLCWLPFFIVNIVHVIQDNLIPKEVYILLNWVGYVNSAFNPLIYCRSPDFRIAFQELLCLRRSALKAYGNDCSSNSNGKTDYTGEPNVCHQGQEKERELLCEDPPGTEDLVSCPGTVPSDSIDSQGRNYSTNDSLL
Sequence of Beta-2 adrenergic receptor (Homo sapiens, UniProt P07550) (P07550 whole entry): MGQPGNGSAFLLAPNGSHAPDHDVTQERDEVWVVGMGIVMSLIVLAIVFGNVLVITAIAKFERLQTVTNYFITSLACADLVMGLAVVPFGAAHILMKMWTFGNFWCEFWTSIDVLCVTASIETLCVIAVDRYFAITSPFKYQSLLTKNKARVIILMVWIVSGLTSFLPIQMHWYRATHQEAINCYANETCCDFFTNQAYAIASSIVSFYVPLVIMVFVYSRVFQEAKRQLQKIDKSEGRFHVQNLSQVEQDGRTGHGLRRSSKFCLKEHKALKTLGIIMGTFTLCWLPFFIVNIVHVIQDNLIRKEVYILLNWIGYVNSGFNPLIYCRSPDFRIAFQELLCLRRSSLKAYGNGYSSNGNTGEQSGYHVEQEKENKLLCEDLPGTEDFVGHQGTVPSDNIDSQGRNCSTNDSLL
Sequence of Beta-1 adrenergic receptor (P08588 whole entry): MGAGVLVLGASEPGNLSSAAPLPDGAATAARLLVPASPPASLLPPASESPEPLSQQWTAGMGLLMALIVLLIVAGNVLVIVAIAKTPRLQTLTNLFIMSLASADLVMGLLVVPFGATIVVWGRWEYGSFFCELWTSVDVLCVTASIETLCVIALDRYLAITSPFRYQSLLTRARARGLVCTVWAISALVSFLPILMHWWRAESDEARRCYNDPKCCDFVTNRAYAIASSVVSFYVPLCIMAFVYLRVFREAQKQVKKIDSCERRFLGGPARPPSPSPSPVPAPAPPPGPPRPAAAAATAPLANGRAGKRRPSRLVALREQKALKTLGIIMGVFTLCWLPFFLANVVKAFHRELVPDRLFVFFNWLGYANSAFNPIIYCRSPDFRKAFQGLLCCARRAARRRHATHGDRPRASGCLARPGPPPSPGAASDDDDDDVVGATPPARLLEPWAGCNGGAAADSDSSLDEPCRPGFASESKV
Sequence of Beta-3 adrenergic receptor (P13945 whole entry): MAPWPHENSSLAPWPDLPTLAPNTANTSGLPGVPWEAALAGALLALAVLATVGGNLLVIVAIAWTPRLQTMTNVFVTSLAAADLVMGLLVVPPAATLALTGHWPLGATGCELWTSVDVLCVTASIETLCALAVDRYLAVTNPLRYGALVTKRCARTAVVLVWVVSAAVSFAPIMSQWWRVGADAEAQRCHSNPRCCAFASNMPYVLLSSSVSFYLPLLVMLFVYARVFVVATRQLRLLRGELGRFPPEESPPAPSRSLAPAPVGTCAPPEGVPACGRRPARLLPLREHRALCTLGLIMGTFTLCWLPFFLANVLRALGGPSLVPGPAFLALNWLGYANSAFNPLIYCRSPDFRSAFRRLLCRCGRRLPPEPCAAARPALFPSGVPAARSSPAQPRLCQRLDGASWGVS

In the case of `O=c1cc[nH]c(=O)n1-c1cccc(CCCCOCCCCCCNC[C@H](O)c2ccc(O)c(CO)c2)c1` [listing 1 of 2 here], the half-maximal effective concentration (EC50) (in general, the concentration needed to bring the measured effect to its halfway point) in data set [1] is 0.2 nM.
Turning to `CC(=O)O.CC1(C)NC(=O)N(c2cccc(CCCCOCCCCCCNC[C@H](O)c3ccc(O)c(CO)c3)c2)C1=O`, the EC50 in data set [2] is 200 nM; in data set [4], 0.794 nM; in data set [5], 63.1 nM. Further, the Ratio in the data set with Liver microsomes [3] was 0.48.
The matching figures for `CC(=O)O.O=C1CNC(=O)N1Cc1cccc(CCCCOCCCCCCNC[C@H](O)c2ccc(O)c(CO)c2)c1`: 126 nM, 1.26 nM, 39.8 nM and 1.62.
With `CC(=O)O.NC(=O)CN1C(=O)CN(c2cccc(CCCCOCCCCCCNC[C@H](O)c3ccc(O)c(CO)c3)c2)C1=O`, the EC50 in data set [2] was 158 nM; in [4] it was 0.251 nM; in data set [5] it was 79.4 nM. Moreover, in the data set with Liver microsomes [3], the Ratio is recorded as 0.91.
On to `O=C(O)CNC(=O)Nc1cccc(CCCCOCCCCCCNC[C@H](O)c2ccc(O)c(CO)c2)c1` [listing 1 of 2 here], for which, in data set [1], the EC50 is 1 nM.
Take `O=C1CNC(=O)N1c1ccccc1CCCCOCCCCCCNC[C@H](O)c1ccc(O)c(CO)c1`: the results for the EC50 in data set [2], in data set [4] and in [5] were 200 nM, 2.51 nM and 200 nM, respectively. The Ratio in the data set with Liver microsomes [3] was determined as 0.46.
Take `CC(=O)O.O=C1CN(Cc2cccc(CCCCOCCCCCCNC[C@H](O)c3ccc(O)c(CO)c3)c2)C(=O)N1`: the EC50 is 79.4 nM in [2], 0.631 nM in data set [4] and 63.1 nM in [5]. Further, the Ratio in the data set on Liver microsomes [3] was found to be 0.75.
For `CC(=O)O.O=C1CNC(=O)N1c1cccc(CCCCOCCCCCCNC[C@H](O)c2ccc(O)c(CO)c2)c1`, the bioavailability – broadly, dose-corrected exposure relative to a reference, in per cent – came out at 5% in data set [6] and 2% in data set [12]. Also, the results for the half-life in data set [7] and in data set [14] were 2 h and 0.3 h, respectively. The EC50 was 79.4 nM in [2], 0.794 nM in [1], 0.631 nM in data set [4] and 100 nM in data set [5]. Moreover, the clearance (commonly the rate of elimination divided by the concentration) amounted to 13 mL/min/kg in [8] and 120 mL/min/kg in [15]. Besides, the Vd is 0.8 L/kg in data set [9] and 2 L/kg in [13]. Moreover, the Stability result (in [10]; in the data set on Liver microsomes [11]; in [20]) was “Unstable” throughout. Moreover, the Ratio with Liver microsomes [3] is listed as 0.86. Moreover, the Time in the data set with Cavia porcellus [16] is 18 h; in the data set with Cavia porcellus [18], 12 h. Further, the EC90 (in general, the concentration needed for an effect of 90%) with Cavia porcellus [17] stood at 25000 nM. In data set [19], the Cmax (usually the peak of the concentration-time curve) came to 12 ng/mL.
Consider `O=C(O)CNC(=O)Nc1cccc(CCCCOCCCCCCNC[C@H](O)c2ccc(O)c(CO)c2)c1` [listing 2 of 2 here], for which the figures for the EC50 in [2], in data set [4] and in [5] were 126 nM, 1 nM and 100 nM, respectively. The Ratio in the data set with Liver microsomes [3] stood at 0.55.
Consider `O=C1NC(=O)N(Cc2cccc(CCCCOCCCCCCNC[C@H](O)c3ccc(O)c(CO)c3)c2)C1=O`, for which the concentration giving a half-maximal response (EC50) in data set [2] is 50.1 nM; in data set [4], 0.794 nM; in [5], 25.1 nM.
In the case of `CC(=O)O.O=C1CN(c2cccc(CCCCOCCCCCCNC[C@H](O)c3ccc(O)c(CO)c3)c2)C(=O)N1`, the EC50 is 200 nM in [2], 2.51 nM in data set [1], 2.51 nM in data set [4] and 316 nM in data set [5]. The Ratio in the data set with Liver microsomes [3] was 0.4.
Regarding `O=c1ccn(-c2cccc(CCCCOCCCCCCNC[C@H](O)c3ccc(O)c(CO)c3)c2)c(=O)[nH]1`, the values for the concentration giving a half-maximal response (EC50) in data set [2], in [4] and in [5] were 50.1 nM, 1.26 nM and 50.1 nM, respectively.
For the molecule `OCc1cc(C(O)CNCCCCCCOCCCCc2ccccc2)ccc1O` (stereo unspecified) [SALMETEROL], the EC50 in data set [1] is 5.01 nM. Further, in the data set with Cavia porcellus [17], the EC90 is 50000 nM.
Regarding `CC(=O)O.O=C1CNC(=O)N1c1ccc(CCCCOCCCCCCNC[C@H](O)c2ccc(O)c(CO)c2)cc1`, the results for the half-maximal effective concentration (EC50) in data set [2], in data set [4] and in data set [5] were 79.4 nM, 2 nM and 31.6 nM, respectively. In addition, the Ratio in the data set on Liver microsomes [3] worked out at 0.3.
Regarding `O=c1cc[nH]c(=O)n1-c1cccc(CCCCOCCCCCCNC[C@H](O)c2ccc(O)c(CO)c2)c1` [listing 2 of 2 here], the EC50 in data set [2] is 251 nM; in [4] it was 0.794 nM; in data set [5] it was 398 nM.
